The IC50 is the concentration needed to halve the response being measured. Higher therefore signals a need for much substance. By inhibition is commonly meant the relative decrease from the control value, in per cent.

Some results are limits rather than exact numbers.

Assay [1] concerns Trypanosoma brucei rhodesiense. Briefly: Inhibitory concentration against Trypanosoma brucei rhodesiense STIB 900 upon incubation at 37 degrees C in 5% CO2 for 72 hours. The format is functional, organism-based.
The target in assay [2] is T1, Beta-ketoacyl-ACP-synthase III (Plasmodium falciparum) (UniProt O77078).
T1 sequence (whole entry): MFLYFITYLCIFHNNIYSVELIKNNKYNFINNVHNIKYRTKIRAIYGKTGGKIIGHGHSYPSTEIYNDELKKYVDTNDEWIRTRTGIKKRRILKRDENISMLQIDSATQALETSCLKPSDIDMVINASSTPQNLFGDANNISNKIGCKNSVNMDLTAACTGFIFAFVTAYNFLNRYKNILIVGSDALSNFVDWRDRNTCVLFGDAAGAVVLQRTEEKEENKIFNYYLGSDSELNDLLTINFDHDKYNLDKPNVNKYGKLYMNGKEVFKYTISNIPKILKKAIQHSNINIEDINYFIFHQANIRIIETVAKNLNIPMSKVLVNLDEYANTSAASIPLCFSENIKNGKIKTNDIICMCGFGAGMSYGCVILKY
In words: Percent inhibition of Plasmodium falciparum beta-Ketoacyl-acyl carrier protein synthase III activity (MBP-pfKASIII) expressed in E. coli cells using [1-14C]acetyl-CoA as radioligand upon incubation at 37 degrees C for 15 minutes with compound dissolved in 2% DMSO at 100 uM.

The test system of the next assay is Plasmodium falciparum. In words: In vitro inhibitory concentration against chloroquine-resistant, pyrimethamine-resistant Plasmodium falciparum K1. The format is functional, organism-based.
For a further assay, the system named is Trypanosoma cruzi. Briefly: Inhibitory concentration against Trypanosoma cruzi [Tulahuen strain C2C4] in rat skeletal myoblasts upon incubation at 37 degrees C for 4 days in 5% CO2. In kind it is functional, organism-based.
Assay [3] has as its target T1, Beta-ketoacyl-ACP-synthase III (Plasmodium falciparum). Briefly: Percent inhibition of recombinant Plasmodium falciparum beta-Ketoacyl-acyl carrier protein synthase III activity (MBP-pfKASIII) expressed in E. coli cells using [1-14C]acetyl-CoA as radioligand upon incubation at 37 degrees C for 15 minutes with compound dissolved in 2% DMSO at 10 uM; NA = no activity. In outline:
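MBP-fused pfKASIII from E. coli BL21(DE3) codon+RIL, amylose-purified, 500 ng per reaction. Buffer: 100 mM NaH2PO4 pH 6.6, with 25 µM E. coli ACP prereduced with 1 mM β-mercaptoethanol (37 °C, 30 min), 1 µg E. coli FabD, 65 µM malonyl-CoA and 45 µM [1-14C]acetyl-CoA. 2% DMSO final; 37 °C, 15 min. Read-out: filter disks, TCA-washed, scintillation-counted.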

Another assay relates to Leishmania donovani. Briefly: Inhibitory concentration against amastigotes of Leishmania donovani strain MHOM/ET/67/L82 upon incubation at 37 degrees C for 72 hours using alamar blue. Background: Resazurin is reduced to fluorescent resorufin, in cell work by metabolically active cells.

As to `CCCCCCCCCCC1(C)SC(O)=C(CCCC)C1=O` (stereo not given), the IC50 in assay [1] (Trypanosoma brucei, 72 h) came out at 8 µM; in the assay with Plasmodium falciparum (Plasmodium falciparum), 71 µM; with Trypanosoma cruzi (Trypanosoma cruzi, 96 h), 77 µM. For the same molecule, in assay [2], the inhibition is 60%.
With `CCCCCCCCCCC1(C)NC(=O)C(C(C)=O)=C1O` (stereo not given), the IC50 in assay [1] (Trypanosoma brucei, 72 h) worked out at 7 µM; with Plasmodium falciparum (Plasmodium falciparum), 63 µM; in the assay with Trypanosoma cruzi (Trypanosoma cruzi, 96 h), 153 µM; with Leishmania donovani, 3 µM. In addition, the inhibition result in assay [3] was “No activity”.
Consider `CC1SC(O)=C(Cc2ccccc2)C1=O` (stereo not given), for which the IC50 is 408 µM in assay [1] (Trypanosoma brucei, 72 h); 195 µM with Plasmodium falciparum (Plasmodium falciparum); greater than 408 µM with Trypanosoma cruzi (Trypanosoma cruzi, 96 h). Moreover, the inhibition entry in assay [3] was “No activity”.
As for `CCCCCCCCCCCCCCCCC1(C)SC(O)=C(Cc2ccccc2)C1=O` (stereo not given), the IC50 came out at 32 µM in assay [1] (Trypanosoma brucei, 72 h); 7 µM with Plasmodium falciparum (Plasmodium falciparum); 14 µM in the assay on Trypanosoma cruzi (Trypanosoma cruzi, 96 h); 2 µM in the assay on Leishmania donovani. For the same molecule, in assay [2], the inhibition was determined as 50%.
Regarding `CCC1SC(O)=C(C)C1=O` (stereo not given), the IC50 in assay [1] (Trypanosoma brucei, 72 h) was greater than 568 µM; in the assay on Plasmodium falciparum (Plasmodium falciparum) it was greater than 316 µM; in the assay on Trypanosoma cruzi (Trypanosoma cruzi, 96 h) it was greater than 568 µM. For the same molecule, the inhibition result in assay [3] was “No activity”.
Regarding `CCCCCCCCCCC1(C)SC(O)=C(CC)C1=O` (stereo not given), the 50% inhibitory concentration (IC50) in assay [1] (Trypanosoma brucei, 72 h) was determined as 97 µM; in the assay on Plasmodium falciparum (Plasmodium falciparum), 15 µM; in the assay with Trypanosoma cruzi (Trypanosoma cruzi, 96 h), 54 µM. For the same molecule, the inhibition in assay [2] was found to be 40%.
Taken in the same sequence, the figures for `CCCCCCCCCCC1(C)SC(O)=C(CCC)C1=O` (stereo not given) were 21 µM, 10 µM, 56 µM and 55%.
Taken in the same sequence, the figures for `CCCCCCCCCCC1(C)OC(O)=C(CCCC)C1=O` (stereo not given) were 13 µM, greater than 15 µM, 70 µM and 60%.
Take `CCCCCCCCCCC1(C)SC(=O)C(CCC)=C1OCCCCCCO` (stereo not given): the IC50 worked out at 64 µM in assay [1] (Trypanosoma brucei, 72 h); 31 µM in the assay with Plasmodium falciparum (Plasmodium falciparum); 64 µM in the assay on Trypanosoma cruzi (Trypanosoma cruzi, 96 h); 36 µM in the assay with Leishmania donovani. In addition, the inhibition in assay [2] was 5%.
Take `CCC1=C(O)SC(C)C1=O` (stereo not given): the IC50 in assay [1] (Trypanosoma brucei, 72 h) worked out at 357 µM; in the assay with Plasmodium falciparum (Plasmodium falciparum) it was 233 µM; with Trypanosoma cruzi (Trypanosoma cruzi, 96 h) it was 568 µM. Besides, in assay [3], the inhibition entry was “No activity”.
Turning to `CC1=C(O)SC(C)C1=O` (stereo not given) [THIOLACTONE], the IC50 in assay [1] (Trypanosoma brucei, 72 h) was greater than 624 µM; with Plasmodium falciparum (Plasmodium falciparum) it was greater than 347 µM; in the assay on Trypanosoma cruzi (Trypanosoma cruzi, 96 h), greater than 624 µM. The inhibition result in assay [3] was “No activity”.
Consider `CCCCCCCCC1(C)SC(O)=C(CC)C1=O` (stereo not given), for which the concentration for half-maximal inhibition (IC50) in assay [1] (Trypanosoma brucei, 72 h) is 157 µM; in the assay with Plasmodium falciparum (Plasmodium falciparum), 54 µM; in the assay on Trypanosoma cruzi (Trypanosoma cruzi, 96 h) it was 165 µM. The inhibition result in assay [3] is “No activity”.
Turning to `CCCCCCC1(C)SC(O)=C(CC)C1=O` (stereo not given), the IC50 was 71 µM in assay [1] (Trypanosoma brucei, 72 h); 61 µM with Plasmodium falciparum (Plasmodium falciparum); 195 µM with Trypanosoma cruzi (Trypanosoma cruzi, 96 h). Besides, the inhibition in assay [2] came out at 5%.
On to `CCCCCCCCCCCCCCCCC1(CC)SC(O)=C(C)C1=O` (stereo not given), for which the IC50 in assay [1] (Trypanosoma brucei, 72 h) came out at 130 µM; with Plasmodium falciparum (Plasmodium falciparum) it was 35 µM; in the assay with Trypanosoma cruzi (Trypanosoma cruzi, 96 h), 49 µM. The inhibition in assay [2] amounted to 40%.
As to `CCCCCCCCCCCCCCCCC1(C)SC(O)=C(CC)C1=O` (stereo not given), the IC50 was found to be 47 µM in assay [1] (Trypanosoma brucei, 72 h); 19 µM in the assay with Plasmodium falciparum (Plasmodium falciparum); 43 µM in the assay on Trypanosoma cruzi (Trypanosoma cruzi, 96 h). Moreover, the inhibition in assay [2] came to 65%.
In the same order, the values of `CCCCCCCCCCC1(C)SC(O)=C(C)C1=O` (stereo not given) are 171 µM, 36 µM, 68 µM and 30%.
In the same order, the values of `C=CCOC1=C(C)C(=O)SC1(C)CCCCCCCCCC` (stereo not given) are 167 µM, 6 µM, 30 µM and 5%.
Regarding `CCCC1(C/C=C(/C)CCC=C(C)C)C(=O)SC(C)C1=O` (stereo not given), the IC50 in assay [1] (Trypanosoma brucei, 72 h) was determined as 55 µM; with Plasmodium falciparum (Plasmodium falciparum), 9 µM; in the assay with Trypanosoma cruzi (Trypanosoma cruzi, 96 h), 21 µM; with Leishmania donovani it was 12 µM. For the same molecule, the inhibition in assay [2] is 90%.
In the case of `CCCCCCCCCCC1(C)OC(O)=C(CC)C1=O` (stereo not given), the IC50 stood at 62 µM in assay [1] (Trypanosoma brucei, 72 h); 94 µM with Plasmodium falciparum (Plasmodium falciparum); 146 µM with Trypanosoma cruzi (Trypanosoma cruzi, 96 h).
With `CCCCCCCCCCCCCCCCC1(C)SC(O)=C(CCC)C1=O` (stereo not given), the IC50 was 29 µM in assay [1] (Trypanosoma brucei, 72 h); 6 µM in the assay with Plasmodium falciparum (Plasmodium falciparum); 13 µM with Trypanosoma cruzi (Trypanosoma cruzi, 96 h); 0.5 µM with Leishmania donovani. For the same molecule, the inhibition in assay [2] came out at 20%.
In the case of `CCCC1=C(O)SC(C)C1=O` (stereo not given), the IC50 in assay [1] (Trypanosoma brucei, 72 h) is 288 µM; in the assay with Plasmodium falciparum (Plasmodium falciparum) it was greater than 290 µM; with Trypanosoma cruzi (Trypanosoma cruzi, 96 h), greater than 522 µM. The inhibition result in assay [3] is “No activity”.
Consider `CCCCCCCCCCC1(CC)SC(O)=C(C)C1=O` (stereo not given), for which the IC50 in assay [1] (Trypanosoma brucei, 72 h) was 153 µM; in the assay with Plasmodium falciparum (Plasmodium falciparum), 65 µM; in the assay on Trypanosoma cruzi (Trypanosoma cruzi, 96 h), 72 µM. Further, the inhibition in assay [2] came out at 15%.
Taken in the same sequence, the figures for `CCCCCCCCCCC1(C)SC(O)=C(Cc2ccccc2)C1=O` (stereo not given) were 132 µM, 50 µM, 64 µM and 70%.
For the molecule `CCCCCCC1(C)OC(O)=C(C)C1=O` (stereo not given), the IC50 in assay [1] (Trypanosoma brucei, 72 h) was 247 µM; with Plasmodium falciparum (Plasmodium falciparum) it was 222 µM; in the assay with Trypanosoma cruzi (Trypanosoma cruzi, 96 h) it was greater than 424 µM. For the same molecule, the inhibition result in assay [3] is “No activity”.
As to `CC(C)=CCC1(C)SC(O)=C(C)C1=O` (stereo in doubt; 1a), the IC50 in assay [1] is 182 µM; with Plasmodium falciparum, greater than 95 µM; in the assay with Trypanosoma cruzi, greater than 142 µM; in the assay with Leishmania donovani, 56 µM. Further, in assay [2], the inhibition was 30%.
Consider `CCCCCCC1(C)SC(O)=C(C)C1=O` (stereo not given), for which the IC50 in assay [1] (Trypanosoma brucei, 72 h) was found to be 112 µM; with Plasmodium falciparum (Plasmodium falciparum) it was 139 µM; in the assay with Trypanosoma cruzi (Trypanosoma cruzi, 96 h), 127 µM. For the same molecule, the inhibition in assay [2] was 10%.
In the same order, the values of `CC(C)=CCC/C(C)=C/CC1(C)SC(O)=C(C)C1=O` (stereo not given) are 190 µM, 40 µM, 68 µM and 45%.
Taken in the same sequence, the figures for `C=CCC1(C)C(=O)SC(C)(CCCCCCCCCC)C1=O` (stereo not given) were 157 µM, 26 µM, 55 µM and 5%.
Taken in the same sequence, the figures for `CCCCCCCCC1(C)SC(O)=C(C)C1=O` (stereo not given) were 194 µM, 153 µM, greater than 350 µM and 10%.
As to `CCCCCCOCCOCCC1(C)SC(O)=C(CC)C1=O` (stereo not given), the concentration for half-maximal inhibition (IC50) is 119 µM in assay [1] (Trypanosoma brucei, 72 h); greater than 60 µM with Plasmodium falciparum (Plasmodium falciparum); 195 µM with Trypanosoma cruzi (Trypanosoma cruzi, 96 h). The inhibition entry in assay [3] is “No activity”.
For `CCC1=C(O)OC(C)C1=O` (stereo not given), the IC50 in assay [1] (Trypanosoma brucei, 72 h) is greater than 633 µM; in the assay with Plasmodium falciparum (Plasmodium falciparum) it was greater than 351 µM; in the assay on Trypanosoma cruzi (Trypanosoma cruzi, 96 h), greater than 633 µM.
Consider `C=CCC1(C)C(=O)SC(C)C1=O` (stereo not given), for which the IC50 was 79 µM in assay [1] (Trypanosoma brucei, 72 h); 62 µM in the assay with Plasmodium falciparum (Plasmodium falciparum); greater than 488 µM with Trypanosoma cruzi (Trypanosoma cruzi, 96 h). Besides, the inhibition entry in assay [3] is “No activity”.
For the molecule `CCCCCCCCCCCCCCCCC1(C)SC(O)=C(C)C1=O` (stereo not given), the IC50 is 62 µM in assay [1] (Trypanosoma brucei, 72 h); 25 µM in the assay with Plasmodium falciparum (Plasmodium falciparum); 28 µM in the assay with Trypanosoma cruzi (Trypanosoma cruzi, 96 h). Besides, the inhibition in assay [2] came out at 55%.
In the same order, the values of `CCCCCCCCCCC1SC(O)=C(C)C1=O` (stereo not given) are 6 µM, 72 µM, 164 µM and 30%.
On to `CCCCCCCCCCC1(C)SC(=O)C(CCC)=C1OCCCCCCO[Si](C)(C)C(C)(C)C` (stereo not given), for which the IC50 in assay [1] (Trypanosoma brucei, 72 h) was found to be 149 µM; in the assay on Plasmodium falciparum (Plasmodium falciparum), 3 µM; in the assay with Trypanosoma cruzi (Trypanosoma cruzi, 96 h), 14 µM; with Leishmania donovani, 7 µM. Moreover, in assay [2], the inhibition is 10%.
